For data set [1], the target named is T1, Transitional endoplasmic reticulum ATPase (Homo sapiens, UniProt P55072). The data set is described as follows: Inhibition of recombinant human full length Avi-tagged p97 (1 to 806 residues) expressed in Escherichia coli Rosetta 2(DE3) using 100 uM ATP as substrate incubated for 90 mins by ADP-glo assay. In a few lines: (§1)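 ADP-Glo luminescent detection of ADP formed by wild-type p97 ATPase. Enzyme was 20 nM WT p97 (indole amide series) or 10 nM (pyridine indole amide series), with ATP at 20 or 100 μM. n is the number of independent replicates, each run in duplicate or triplicate.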
A general note: ADP-Glo turns the ADP formed in a reaction into a luminescent signal.
Target sequence in this assay (P55072 whole entry, the tested form may be a part): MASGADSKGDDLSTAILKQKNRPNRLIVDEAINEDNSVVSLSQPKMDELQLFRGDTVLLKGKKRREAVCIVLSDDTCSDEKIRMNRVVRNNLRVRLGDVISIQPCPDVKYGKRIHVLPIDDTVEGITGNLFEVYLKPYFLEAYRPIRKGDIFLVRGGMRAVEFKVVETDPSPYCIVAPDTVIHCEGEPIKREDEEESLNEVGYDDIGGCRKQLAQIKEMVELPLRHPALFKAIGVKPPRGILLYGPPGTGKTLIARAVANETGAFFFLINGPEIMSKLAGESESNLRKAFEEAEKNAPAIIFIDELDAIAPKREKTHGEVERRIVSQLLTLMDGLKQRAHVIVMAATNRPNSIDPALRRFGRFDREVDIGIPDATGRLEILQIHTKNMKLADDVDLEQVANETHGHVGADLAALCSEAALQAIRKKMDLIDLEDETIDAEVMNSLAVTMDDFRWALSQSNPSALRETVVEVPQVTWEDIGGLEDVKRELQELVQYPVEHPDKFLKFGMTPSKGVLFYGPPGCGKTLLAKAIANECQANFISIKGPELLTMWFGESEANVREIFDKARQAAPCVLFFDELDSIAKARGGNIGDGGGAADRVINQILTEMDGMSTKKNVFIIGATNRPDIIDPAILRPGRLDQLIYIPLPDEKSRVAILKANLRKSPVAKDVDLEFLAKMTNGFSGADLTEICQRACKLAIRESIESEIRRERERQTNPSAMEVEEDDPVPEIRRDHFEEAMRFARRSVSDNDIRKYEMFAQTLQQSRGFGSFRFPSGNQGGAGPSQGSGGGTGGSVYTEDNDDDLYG

The target of data set [2] is T1, Transitional endoplasmic reticulum ATPase. Put plainly: Inhibition of recombinant human full length Avi-tagged p97 (1 to 806 residues) expressed in Escherichia coli Rosetta 2(DE3) using 20 uM ATP as substrate incubated for 90 mins by ADP-glo assay. In a few lines:
as §1
Target sequence in this assay (P55072 whole entry, the tested form may be a part): as above

Data set [3] is described as follows: Apparent permeability across basolateral to apical side in MDCK cells. In kind it is ADME, cell-based, Canis lupus familiaris. Conditions: dog. The essentials: (§2)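 Bidirectional permeability measured across MDCK cell monolayers, reported as apparent permeability (Papp) in cm/s for each direction.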
In data set [4] the target is T1, Transitional endoplasmic reticulum ATPase. Put plainly: Competitive inhibition of recombinant human full length Avi-tagged p97 (1 to 806 residues) expressed in Escherichia coli Rosetta 2(DE3) using 20 uM ATP as substrate incubated for 90 mins by ADP-glo assay based Michaelis-Menten plot analysis.
Target sequence in this assay (P55072 whole entry, the tested form may be a part): as above
Data set [5] is described as follows: Aqueous solubility of compound at pH 7. In kind it is physicochemical. Conditions: buffer. In a few lines:
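Aqueous solubility determined in PBS at pH 7.4.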

A short description of data set [6]: Metabolic stability in mouse microsomes assessed as half life. Format: ADME, Microsome.
Data set [7] can be described thus: Apparent permeability across apical to basolateral side in MDCK cells. Format: ADME, cell-based, Canis lupus familiaris. Conditions: dog. In a few lines: as §2
The nature of data set [8]: Metabolic stability in human microsomes assessed as half life. Format: ADME, Microsome.
The target in data set [9] is T1, Transitional endoplasmic reticulum ATPase. The data set is described as follows: Uncompetitive inhibition of recombinant human full length Avi-tagged p97 (1 to 806 residues) expressed in Escherichia coli Rosetta 2(DE3) using 20 uM ATP as substrate incubated for 90 mins by ADP-glo assay based Michaelis-Menten plot analysis. In a few lines:
(§3)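 ATP-dependence of inhibition assessed by determining IC50 at three ATP levels (5, 20 and 100 μM) in the ADP-Glo p97 ATPase assay. Inhibition mode was assigned from the shift in IC50 with increasing ATP.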
Target sequence in this assay (P55072 whole entry, the tested form may be a part): as above

For data set [10] the target is unchanged. The data set is described as follows: Inhibition of recombinant human full length Avi-tagged p97 (1 to 806 residues) expressed in Escherichia coli Rosetta 2(DE3) using 5 uM ATP as substrate incubated for 90 mins by ADP-glo assay. The essentials: as §3
Target sequence in this assay (P55072 whole entry, the tested form may be a part): as above
The target is the same in data set [11]. The data set is described as follows: Binding affinity to recombinant human full length C-terminal Avi-tagged p97 D2 domain (461 to 806 residues) expressed in Escherichia coli Rosetta 2(DE3) assessed as binding constant by SPR analysis. (In general: SPR reads the build-up and loss of mass on a sensor chip optically.)
Target sequence in this assay (P55072 2-806 limits assumed): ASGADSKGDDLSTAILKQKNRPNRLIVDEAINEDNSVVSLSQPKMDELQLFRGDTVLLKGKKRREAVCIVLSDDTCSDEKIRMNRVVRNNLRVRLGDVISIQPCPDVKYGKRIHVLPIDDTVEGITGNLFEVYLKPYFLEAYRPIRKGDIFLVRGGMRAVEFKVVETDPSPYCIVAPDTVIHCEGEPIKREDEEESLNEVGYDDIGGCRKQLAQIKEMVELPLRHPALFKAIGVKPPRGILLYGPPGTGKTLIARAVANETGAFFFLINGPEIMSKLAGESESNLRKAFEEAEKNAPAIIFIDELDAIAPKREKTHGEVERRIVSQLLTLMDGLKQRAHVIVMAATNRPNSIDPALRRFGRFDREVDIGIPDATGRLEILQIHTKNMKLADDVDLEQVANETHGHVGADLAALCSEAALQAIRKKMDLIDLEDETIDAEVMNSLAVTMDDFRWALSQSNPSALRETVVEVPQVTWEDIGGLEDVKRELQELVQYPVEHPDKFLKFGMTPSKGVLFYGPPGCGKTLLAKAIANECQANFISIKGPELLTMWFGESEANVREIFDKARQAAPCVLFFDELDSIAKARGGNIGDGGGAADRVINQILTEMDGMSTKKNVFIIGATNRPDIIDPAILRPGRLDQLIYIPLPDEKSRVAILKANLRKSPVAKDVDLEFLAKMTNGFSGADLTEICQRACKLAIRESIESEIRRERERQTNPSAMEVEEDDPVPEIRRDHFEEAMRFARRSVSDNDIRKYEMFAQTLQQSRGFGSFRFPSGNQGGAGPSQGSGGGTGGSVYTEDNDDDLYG
Data set [12] has the same target. Put plainly: Binding affinity to recombinant human full length Avi-tagged p97 (1 to 806 residues) expressed in Escherichia coli Rosetta 2(DE3) assessed as binding constant by SPR analysis.
Target sequence in this assay (P55072 2-806 limits assumed): as above
The target is the same in data set [13]. Put plainly: Binding affinity to recombinant human full length N-terminal Avi-tagged p97 ND1 domain (1 to 458 residues) expressed in Escherichia coli Rosetta 2(DE3) assessed as binding constant by SPR analysis.
Target sequence in this assay (P55072 2-806 limits assumed): as above

The structures appear in SMILES notation. Converted amounts (≈) assume the structure as drawn. The source made the active and inactive calls.

For orientation: IC50 means the concentration that inhibits the measured activity by half. Usually Papp B→A stands for the apparent permeability from the basolateral to the apical side of a cell layer. What is called Ki is a measure of affinity in units of concentration, obtained from inhibition or displacement. For orientation: solubility means the concentration that dissolves in the medium under given conditions. One may read the half-life as the time needed for the level to fall by half in the phase considered. In general, Papp A→B refers to the apparent permeability from the apical to the basolateral side of a cell layer.

As for `CCc1cc2cc(NC(=O)c3nccnc3N)ccc2[nH]1`, the concentration for half-maximal inhibition (IC50) in data set [1] stood at 13 µM.
In the case of `Cc1cc2cc(NC(=O)c3ncccc3N)ccc2[nH]1`, the IC50 in [2] is over 50 µM.
Consider `Cc1cc2cc(NC(=O)c3cccnc3N)ccc2[nH]1`, for which the Papp B→A in data set [3] is 46 ×10⁻⁶ cm/s. For the same compound, the IC50 was determined as 2.6 µM in [2] and 0.5 µM in data set [1]. The Ki in data set [4] was found to be 3.5 µM; in data set [9] it was 0.74 µM. Moreover, the concentration in solution in data set [5] (solubility) came to 330 µM (≈ 87.9 µg/mL). The half-life in [6] was 5 min; in data set [8], over 60 min. The Papp A→B in data set [7] is 71 ×10⁻⁶ cm/s.
For `Cc1cc2cc(NC(=O)c3nccnc3N)ccc2[nH]1`, the IC50 in [10] was determined as 26 µM; in data set [2], 11.5 µM; in [1] it was 3.5 µM. Further, the solubility in [5] was 56 µM (≈ 15 µg/mL). For the same compound, the result in [11] was Active. In addition, in data set [12], the Kdiss is 9.1 µM. In [13], the result was inactive.
In the case of `Cc1cc2cc(NC(=O)c3cnccn3)ccc2[nH]1`, the IC50 in data set [2] is over 50 µM.
On the same count and under the same terms, the figure for `Cc1[nH]c2ccc(NC(=O)c3nccnc3N)cc2c1C` is over 50 µM; for `Nc1nccnc1C(=O)Nc1ccc2[nH]ccc2c1` it is over 50 µM.
Take `Cc1cc2cc(NC(=O)c3nccnc3N)ccc2n1C`: in data set [1], the IC50 is over 50 µM.

The values above are taken from ChEMBL document CHEMBL4715707, “Allosteric Indole Amide Inhibitors of p97: Identification of a Novel Probe of the Ubiquitin Pathway” (ACS Med Chem Lett, 2016).
